{"data": "Assay results collected from several papers", "target": "Casein kinase I isoform delta (CSNK1D, Homo sapiens, UniProt P48730)", "note": "Lines come from different studies, so protocols differ."}
{"SMILES": "Cc1c(NC(=O)c2cc(C(N)=O)nc3cc(F)ccc23)c(C(F)(F)F)nn1Cc1ccc(C(C)(C)C)cc1", "assay": "cell-free assay, competition with immobilised ligand", "conditions": "1 µM", "remaining binding [%]": 81}
{"SMILES": "CN(C)c1ncc(F)c(-c2cnn3ncccc23)n1", "assay": "binding", "conditions": "1 µM", "remaining binding [%]": 100}
{"SMILES": "CNC(=O)Nc1ccc2c(c1)CC[C@@]21OC(=O)N(CC(=O)N(Cc2ccc(F)cc2)[C@@H](C)C(F)(F)F)C1=O", "assay": "cell-free assay, competition with immobilised ligand", "conditions": "1 µM", "remaining binding [%]": 99}
{"SMILES": "O=C(NCC1CCOCC1)c1n[nH]cc1NC(=O)c1c(F)cccc1F", "assay": "binding, competition with immobilised ligand", "conditions": "1 µM", "remaining binding [%]": 77}
{"SMILES": "CNC(=O)[C@@H]1CC[C@@H](n2c(-c3ccc4cnccc4c3)nc3ccc(C(=O)NCc4cccc(C(N)=O)c4)cc32)C1", "assay": "binding, competition with immobilised ligand", "conditions": "1 µM", "remaining binding [%]": 100}
{"SMILES": "c1cncc(-c2cccc(Nc3nccc(NC4CCCCC4)n3)c2)c1", "assay": "binding, competition with immobilised ligand", "conditions": "10 µM", "remaining binding [%]": 55}
{"SMILES": "C[C@@H](c1ccc(-n2cnc3c(N)ncnc32)cc1)N1CCc2nn(C)c(Cc3ccccc3)c2C1=O", "assay": "binding, competition with immobilised ligand", "conditions": "0.1 µM", "remaining binding [%]": 76}
{"SMILES": "CN(CCCC(F)(F)F)c1nccc(-c2cnn3ncccc23)n1", "assay": "binding", "conditions": "1 µM", "remaining binding [%]": 100}
{"SMILES": "N#Cc1ccc(Nc2ccc3[nH]c(=O)[nH]c3c2)c(Cl)c1", "assay": "cell-free assay, competition with immobilised ligand", "conditions": "1 µM", "remaining binding [%]": 100}
{"SMILES": "C[C@@H]1CCN(c2nccc(-c3cnn4ncccc34)n2)C1", "assay": "binding", "conditions": "1 µM", "remaining binding [%]": 64}
{"SMILES": "CN(C)c1ncnc(-c2ccc3nc(Nc4cc(CN5CCN(C(=O)CC(F)(F)F)CC5)ccn4)[nH]c3c2)c1Cl", "assay": "cell-free assay, competition with immobilised ligand", "conditions": "1 µM", "remaining binding [%]": 83}
{"SMILES": "O=C(c1ccc(Nc2nccc(-c3cc4ccccc4s3)n2)cc1)N1CCC(N2CCCC2)CC1", "assay": "binding, competition with immobilised ligand", "conditions": "1 µM", "remaining binding [%]": 100}
{"SMILES": "CCOCCn1cc(C(=O)Nc2ccc(-n3nc(-c4cccnc4)cc3C(F)(F)F)cn2)ccc1=O", "assay": "cell-free assay, competition with immobilised ligand", "conditions": "1 µM", "remaining binding [%]": 100}
{"SMILES": "CN(C)c1nccc(-c2cnn3ncccc23)n1", "assay": "binding", "conditions": "1 µM", "remaining binding [%]": 62}
{"SMILES": "NC(=O)c1nc(Nc2ccccc2)sc1NC(=O)C1CCCCC1", "assay": "cell-free assay, competition with immobilised ligand", "conditions": "10 µM", "remaining binding [%]": 6.8}
{"SMILES": "c1cnn2ncc(-c3ccnc(N4CCC45COC5)n3)c2c1", "assay": "binding", "conditions": "1 µM", "remaining binding [%]": 41}
{"SMILES": "O=C(c1ccc(Nc2ncc(Cl)c(-c3ccc(Cl)s3)n2)cc1)N1CCC(N2CCCC2)CC1", "assay": "binding, competition with immobilised ligand", "conditions": "1 µM", "remaining binding [%]": 100}
{"SMILES": "CNCc1ccccc1-c1csc([C@@H](C)Nc2nc(C)nc3cc(OC)c(OC)cc23)c1", "assay": "cell-free assay, competition with immobilised ligand", "conditions": "1 µM", "remaining binding [%]": 82}
{"SMILES": "O=C(NCCCN1CCOCC1)c1ccc(Nc2nccc(-c3cc4ccccc4s3)n2)cc1", "assay": "binding, competition with immobilised ligand", "conditions": "1 µM", "remaining binding [%]": 92}
{"SMILES": "COC(=O)Nc1nc2ccc(C(=O)c3ccccc3)cc2[nH]1", "assay": "cell-free assay, competition with immobilised ligand", "conditions": "10 µM", "remaining binding [%]": 36}
{"SMILES": "CNC(=O)Nc1ccc2c(c1)[C@@]1(CC2)OC(=O)N(CC(=O)N(Cc2ccc(F)cc2)[C@@H](C)C(F)(F)F)C1=O", "assay": "cell-free assay, competition with immobilised ligand", "conditions": "1 µM", "remaining binding [%]": 100}
{"SMILES": "COc1cnc(Nc2cccc(S(N)(=O)=O)c2)nc1N1CCN(c2ccccc2)CC1", "assay": "binding, competition with immobilised ligand", "conditions": "1 µM", "remaining binding [%]": 97}
{"SMILES": "F[C@@H]1CCN(c2nccc(-c3cnn4ncccc34)n2)C1", "assay": "binding", "conditions": "1 µM", "remaining binding [%]": 83}
{"SMILES": "Nc1ncc2c(n1)-c1c([nH]c3ccc(C#CC4CC4)cc13)CCCC2", "assay": "binding, competition with immobilised ligand", "conditions": "1 µM", "remaining binding [%]": 91}
